15 compounds from ChEMBL document CHEMBL1137633, “2,N6-disubstituted adenosine analogs with antitrypanosomal and antimalarial activities” (Antimicrob Agents Chemother, 2007) can be followed below.

The source made the active and inactive calls. No cut-off for these calls is given here.

Experiment [1] deals with Trypanosoma brucei rhodesiense. The experiment is described as follows: Trypanocidal activity against Trypanosoma brucei rhodesiense STIB 900 […] by reporter dye assay. It is filed as functional, organism-based.
The subject of a further experiment is Plasmodium falciparum. The experiment is described as follows: Antiplasmodial activity against chloroquine and pyrimethamine-resistant Plasmodium falciparum K1 […] by reporter dye assay. It is filed as functional, organism-based.
Experiment [2] is described as follows: Cytotoxicity against HEK293T cells after 16 hrs by alamar blue staining. Conditions: Homo sapiens, HEK-293T. It is filed as cell-based. The method in brief:
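HEK 293T cells were seeded at 3×10^4/well in DMEM with 10% newborn bovine serum, 2 mM L-glutamax and 1% penicillin-streptomycin, and left to adhere for 3 h at 37°C under 5% CO2. Medium with serial drug dilutions (500 to 0.24 μM in the added medium) was then given for 16 h. Resazurin followed for a further 24 h, read by fluorescence (ex 530/em 590 nm). IC50 values came from ≥3 independent experiments.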
Background: The colour change of resazurin is a common sign of viable cells or microbes.

The next experiment concerns L6. The experiment is described as follows: Cytotoxicity against rat L6 cells. It counts as cell-based.
The subject of experiment [3] is Trypanosoma brucei brucei. The experiment is described as follows: Inhibition of Trypanosoma brucei brucei 427 P1 transporter-mediated [3H]adenosine uptake by fluid scintillation counting in presence of 100 uM adenine.
Experiment [4] is described as follows: Inhibition of Trypanosoma brucei brucei 427 P2 transporter-mediated [3H]adenosine uptake by fluid scintillation counting in presence of 100 uM inosine.
The subject of experiment [5] is Trypanosoma brucei brucei. The experiment is described as follows: Trypanostatic activity against Trypanosoma brucei brucei s427 by alamar blue fluorescent dye assay. Conditions: read-out: ED50 (the source's name). It counts as functional.
In experiment [6] the test system is Trypanosoma brucei brucei. The experiment is described as follows: Trypanocidal activity against Trypanosoma brucei brucei s427 by alamar blue fluorescent dye assay. Conditions: read-out: ED50 (the source's name). It counts as functional.
Experiment [7] relates to Leishmania major. The experiment is described as follows: Leishmanistatic activity against Leishmania major promastigotes by alamar blue fluorescent dye assay. Conditions: read-out: ED50 (the source's name). It is filed as functional.
Experiment [8] deals with Leishmania major. The experiment is described as follows: Leishmanicidal activity against Leishmania major promastigotes by alamar blue fluorescent dye assay. It is filed as functional. Conditions: read-out: ED50 (the source's name).
The subject of a further experiment is Leishmania mexicana. The experiment is described as follows: Antiprotozoal activity against axenic Leishmania mexicana amastigotes by alamar blue fluorescent dye assay. It counts as functional, organism-based.
Experiment [9] deals with Leishmania major. The experiment is described as follows: Biphasic antileishmanial activity against Leishmania major promastigotes by alamar blue fluorescent dye assay. It counts as functional, organism-based.
A short description of experiment [10]: Inhibition of [3H]hypoxanthine uptake at Trypanosoma brucei brucei 427 H2 transporter expressed in human erythrocytes by fluid scintillation counting. It is filed as cell-based.
In another experiment the test system is Trypanosoma cruzi. The experiment is described as follows: Trypanocidal activity against Trypanosoma cruzi Tulahuen C4 trypomastigotes infected in mouse macrophage by reporter dye assay. It is filed as functional, organism-based.
The subject of a further experiment is Leishmania donovani. The experiment is described as follows: Antileishmanial activity against Leishmania donovani MHOMET-67/L82 amastigotes infected in mouse macrophage by reporter dye assay. It counts as functional, organism-based.
Experiment [11] relates to Trypanosoma brucei brucei. The experiment is described as follows: Biphasic antitrypanosomal activity against Trypanosoma brucei brucei s427 by alamar blue fluorescent dye assay. It is filed as functional, organism-based.

As a reminder, the IC50 is the midpoint of a concentration-inhibition curve. A low value points to greater potency. For the compound `OC[C@H]1O[C@@H](n2cnc3c(NC4CCCC4)nc(NC4CCCCC4)nc32)[C@H](O)[C@@H]1O`, the IC50 in experiment [1] turned out to be 0.49 µM; in the experiment with Plasmodium falciparum it was 9.05 µM; in [2], 228 µM.

Broadly, the Ki is a measure of affinity in units of concentration, obtained from inhibition or displacement. Consider `OC[C@H]1O[C@@H](n2cnc3c(NC4CCCC4)nc(NC4CCCC4)nc32)[C@H](O)[C@@H]1O`, for which the IC50 was 0.4 µM in experiment [1]; over 10 µM in the experiment with Plasmodium falciparum; 97.3 µM in the experiment on L6; over 500 µM in experiment [2]; 9.01 µM in the experiment with Leishmania mexicana. In addition, the inhibition entry in experiment [3] is “inactive”. In addition, the Ki in [4] was 20 µM. For the same compound, the EC50 in experiment [5] turned out to be 0.166 µM; in [6], 15.7 µM; in the experiment with Leishmania major [7], 0.01 µM; in the experiment with Leishmania major [8] it was 9.07 µM.

In turn, `N=C(N)c1ccc(OCCCCCOc2ccc(C(=N)N)cc2)cc1` [PENTAMIDINE] yielded an IC50 in the experiment with Leishmania major [9] of 3.52 µM.

Consider `c1nc2nc(NC3CCCC3)nc(NC3CCCC3)c2[nH]1`, for which the Ki in experiment [10] worked out at 33.4 µM. The EC50 was determined as 0.026 µM in [5], 23.4 µM in experiment [6], 0.015 µM in the experiment with Leishmania major [7] and 15.1 µM with Leishmania major [8]. In the experiment with Leishmania mexicana, this compound yielded a concentration for half-maximal inhibition (IC50) of 15.2 µM.

On to `OC[C@H]1O[C@@H](n2cnc3c(NC4CCCC4)nc(NC4CC4)nc32)[C@H](O)[C@@H]1O`, for which the 50% inhibitory concentration (IC50) in experiment [1] was 1.43 µM; in the experiment on Plasmodium falciparum it was over 10 µM; in [2], over 500 µM.

For `OC[C@H]1O[C@@H](n2cnc3c(NC4CC4)nc(NC4CCCC4)nc32)[C@H](O)[C@@H]1O`, the figures for the IC50 (in experiment [1]; with Plasmodium falciparum; in [2]) were 1.84 µM, over 10 µM and over 500 µM, respectively.

As to `OC[C@H]1O[C@@H](n2cnc3c(NC4CCCC4)nc(NC4CCCCCC4)nc32)[C@H](O)[C@@H]1O`, the IC50 in experiment [1] worked out at 3.06 µM; with Plasmodium falciparum it was 6.79 µM; in experiment [2], 167 µM.

Turning to `OC[C@H]1O[C@@H](n2cnc3c(NC4CCCC4)nc(NCCOCc4ccccc4)nc32)[C@H](O)[C@@H]1O`, the IC50 in the experiment with Trypanosoma cruzi was under 30 µM; in the experiment with Leishmania donovani, under 30 µM; in experiment [1] it was 4.19 µM; in the experiment on Plasmodium falciparum, over 10 µM; in the experiment with L6 it was 78.8 µM.

Regarding `Nc1ncnc2c1ncn2[C@H]1C[C@H](O)[C@@H](CO)O1` [DEOXYADENOSINE], the inhibition result in experiment [3] was “inactive”. Further, the Ki in experiment [4] was 0.23 µM.

Regarding `CCCCCNc1nc(NCCCCC)c2ncn([C@@H]3O[C@H](CO)[C@@H](O)[C@H]3O)c2n1`, the IC50 in the experiment on Trypanosoma cruzi was under 30 µM; in the experiment with Leishmania donovani, under 30 µM; in experiment [1] it was 6.47 µM; with Plasmodium falciparum, over 10 µM; in the experiment on L6, over 200 µM.

`OC[C@H]1O[C@@H](n2cnc3c(NC4CCCC4)nc(NCCC4CNc5ccccc54)nc32)[C@H](O)[C@@H]1O` (some centres undefined): the IC50 was under 30 µM in the experiment with Trypanosoma cruzi; under 30 µM in the experiment on Leishmania donovani; 20.8 µM in [1]; over 10 µM in the experiment on Plasmodium falciparum; 48.4 µM with L6.

`OC[C@H]1O[C@@H](n2cnc3c(NC4CCCCC4)nc(NC4CCCC4)nc32)[C@H](O)[C@@H]1O`: the IC50 is 0.71 µM in experiment [1], over 10 µM in the experiment with Plasmodium falciparum and over 500 µM in experiment [2].

As to `OC[C@H]1O[C@@H](n2cnc3c(NC4CCCCCC4)nc(NC4CCCC4)nc32)[C@H](O)[C@@H]1O`, the values for the IC50 (in experiment [1]; with Plasmodium falciparum; in experiment [2]) were 0.71 µM, 8.95 µM and over 500 µM, respectively.

`CCCCNc1nc(NC2CCCC2)nc2c1ncn2[C@@H]1O[C@H](CO)[C@@H](O)[C@H]1O`: the IC50 in experiment [1] is 0.64 µM; in the experiment with Plasmodium falciparum, over 10 µM; in experiment [2] it was over 500 µM. The inhibition entry in [3] is “inactive”. For the same compound, the Ki in [4] was determined as 9 µM.

On to `N=C(N)c1ccc(/N=N/Nc2ccc(C(=N)N)cc2)cc1` [DIMINAZENE], for which inhibition in experiment [11] was half-maximal at 0.107 µM (IC50).
